Reference: publication PMC10878326 (Cell chemical biology, 2023)

Columns and labels:
[1] = test system: P. berghei schizonts in HC-04 cells; experiment: Confocal imaging of P. berghei infected HC-04 cells treated with compound; format: cell-based, Plasmodium berghei; details: HC-04, 1x and 2x IC50, 48 hpi
Method in brief: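 HC-04 cells were seeded at 16,000 cells/well on poly-L-lysine-coated chamber slides and pretreated 24 h with test compound, NR1D2 inhibitor or DMSO. They were then infected with P. berghei Luc sporozoites (MOI 1:1), with treatment kept to 48 hpi. Cells were fixed in 4% PFA, permeabilised with 0.1% Triton X-100 and blocked in 1% BSA. Staining: anti-UIS4 1:1000 overnight at 4 °C, anti-NR1D2 1:500, LipidTOX 1:500 and DAPI. Imaging was at 63x oil. Merozoites per schizont were counted. Two biological replicates; one-way ANOVA with Dunnett's test.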

NR1D2 = experiment: Western blot of NR1D2 protein in uninfected HC-04 cells; format: cell-based, human; details: uninfected HC-04, 1x to 10x IC50, 48 hours
Method in brief: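 Uninfected HC-04 cells were exposed 48 h to varying concentrations of test compound or NR1D2 inhibitor, then lysed. Protein was measured by DC assay, resolved by SDS-PAGE and transferred to nitrocellulose. Blots were blocked 1 h in 5% blocker and probed with anti-NR1D2 at 1:1000. Levels were expressed relative to beta actin.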

[2] = test system: lipid droplets in uninfected HC-04 cells; experiment: HCS LipidTOX lipid droplet staining in uninfected HC-04 cells; format: cell-based, human
P. berghei liver stages = experiment: P. berghei luciferase liver stage assay; format: cell-based, Plasmodium berghei; details: IC50 used to set 1x and 2x treatment of HC-04 cells
[3] = test system: P. berghei infected HepG2 cells; experiment: Cell Painting morphological profile compared with landmark compound set; format: cell-based, human
NR1D2 transcript = experiment: qPCR of NR1D2 transcript in treated HC-04 cells; format: cell-based, human; details: HC-04, post treatment 48h
Method in brief: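 HC-04 cells were treated 48 h with varying concentrations of test compound or NR1D2 inhibitor. Cells were harvested, RNA was extracted, and NR1D2 transcript was quantified by qPCR with gene-specific primers.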

[4] = test system: P. berghei in NR1D2 knockdown lines; experiment: Parasite development IC50 shift in NR1D2 shRNA knockdown cells; format: cell-based, Plasmodium berghei; details: stable shRNA knockdown, luciferase after 48 hours
[5] = test system: P. falciparum asexual blood stages; details: cited from earlier work

| SMILES | number of merozoites per schizont relative to DMSO [1] | NR1D2 protein expression level (western blot) (NR1D2) | HCS lipid tox staining intensities [2] | IC50 (P. berghei liver stages) [µM] | morphological profile similarity / inferred host pathway [3] | parasite size relative to DMSO controls [1] | NR1D2 RNA expression levels (NR1D2 transcript) | difference in IC50 in NR1D2 knockdown lines relative to wild type cells [4] | activity against asexual blood stages [5] |
| --- | --- | --- | --- | --- | --- | --- | --- | --- | --- |
| CN1CCN(Cc2cc(CNC3(c4ccccc4F)CCCC3)ccc2O)CC1 [ARN5187, reference compound] | lower number of merozoites per schizont | no changes in protein expression levels |  |  |  |  |  |  |  |
| CC1(C)c2nc(-c3ccc(F)cc3)c(Nc3ccc(Cl)cc3)n2CCN1C(=O)CN [GNF179] |  |  | did not observe any significant changes |  |  |  |  |  |  |
| Cc1cc(C(=O)Oc2ccccc2C(N)=O)c(C)n1Cc1ccco1 [MMV1088447] | significant reduction | dose dependent reduction |  | 1.05 ± 0.29 | phenocopied treatment with tamoxifen, endoxifen and lichochalcone A | smaller | no significant changes | did not see any differences | little activity |
| N#CC(C(=O)c1cc(S(=O)(=O)N2CCc3ccccc3C2)ccc1Cl)c1ccccn1 (stereo not shown) [MMV1346624] | significant reduction | dose dependent reduction |  | 1.04 ± 0.73 | phenocopied treatment with tamoxifen, endoxifen and lichochalcone A | smaller | no significant changes | did not see any differences | little activity |
| Cc1cccc2sc(C(=O)NCc3cccc(NS(N)(=O)=O)c3)c(Cl)c12 [MMV1452174] |  |  | did not observe any significant changes |  | potential modulator of the host S1P pathway |  |  |  |  |
| O=C1C(O)=C([C@H]2CC[C@H](c3ccc(Cl)cc3)CC2)C(=O)c2ccccc21 [atovaquone] |  |  | did not observe any significant changes |  |  |  |  |  |  |
